From ChEMBL document CHEMBL1137365, “1,4,5,6-tetrahydropyrrolo[3,4-c]pyrazoles: identification of a potent Aurora kinase inhibitor with a favorable antitumor kinase inhibition profile” (J Med Chem, 2006)
pEC50, pIC50: −log10 of the molar value. The source made the active and inactive calls. The calls are words filed in the database; no cut-off is given here.

What was measured:
HCT-116 [1] = experiment: Antiproliferative activity against HCT116 cells; assay type: functional, cell-based; details: Homo sapiens
Summary of the method: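 HCT-116 human colon carcinoma cells; proliferation IC50 taken from dose-response curves, reported as the mean of at least three independent determinations.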

Aurora kinase A = molecular target: T1, Aurora kinase A (Homo sapiens, UniProt O14965); experiment: Inhibition of Aurora A kinase
T1 sequence (O14965 whole entry): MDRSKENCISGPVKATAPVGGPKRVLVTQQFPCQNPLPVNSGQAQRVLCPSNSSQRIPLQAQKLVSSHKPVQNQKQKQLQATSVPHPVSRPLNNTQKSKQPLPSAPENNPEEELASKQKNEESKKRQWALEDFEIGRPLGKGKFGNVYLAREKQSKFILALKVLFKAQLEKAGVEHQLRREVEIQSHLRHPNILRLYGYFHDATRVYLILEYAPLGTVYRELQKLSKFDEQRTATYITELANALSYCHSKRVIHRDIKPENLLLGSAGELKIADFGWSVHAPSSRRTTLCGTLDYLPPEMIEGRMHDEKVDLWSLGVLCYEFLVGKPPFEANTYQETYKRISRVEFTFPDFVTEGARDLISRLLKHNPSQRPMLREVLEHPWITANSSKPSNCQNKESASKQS

HCT-116 [2] = experiment: Cell cycle arrest in HCT116 cells by accumulation at G2/M phase; assay type: functional, cell-based; details: Homo sapiens
Aurora kinase B = Aurora kinase B (Homo sapiens, UniProt Q96GD4); experiment: Inhibition of Aurora B kinase
Chain of Aurora kinase B (Q96GD4 whole entry): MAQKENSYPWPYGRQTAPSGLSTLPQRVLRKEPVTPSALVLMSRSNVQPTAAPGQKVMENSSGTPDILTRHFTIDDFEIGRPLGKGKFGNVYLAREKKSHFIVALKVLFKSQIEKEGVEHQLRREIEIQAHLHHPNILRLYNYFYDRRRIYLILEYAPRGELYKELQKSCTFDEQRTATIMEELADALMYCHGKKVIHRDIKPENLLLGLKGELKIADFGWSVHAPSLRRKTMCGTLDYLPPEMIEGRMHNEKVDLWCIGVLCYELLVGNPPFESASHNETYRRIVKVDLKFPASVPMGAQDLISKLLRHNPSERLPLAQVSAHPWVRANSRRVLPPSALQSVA
Summary of the method: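 Biochemical Aurora-B kinase inhibition; IC50 reported as the mean of at least three individual determinations.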

[3] = Aqueous solubility at pH 5.5; assay type: physicochemical
Summary of the method: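 Aqueous solubility measured on the hydrochloride salt at pH 5.5.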

HeLa = experiment: Antiproliferative activity against HeLa cells; assay type: functional, cell-based; details: Homo sapiens
HL-60 [4] = experiment: Body weight loss of SCID mouse xenografted with HL60 cells at 30 mg/kg, iv after 5 days; assay type: functional
HCT-116 [5] = experiment: Inhibition of histone h3 phosphorylation in HCT116 cells by Western blot analysis; assay type: functional, cell-based; details: Homo sapiens
Summary of the method: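 HCT-116 cells probed by Western blot for histone H3 phosphorylated at serine 10. α-Tubulin antibody used as the loading control.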

MCF7 = experiment: Antiproliferative activity against MCF7 cells; assay type: functional, cell-based; details: Homo sapiens
Summary of the method: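 IC50 taken from dose-response curves of cell proliferation; each reported value is the mean of three or more independent curves.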

HL-60 [6] = experiment: Antitumor activity against HL60 cells xenografted in SCID mouse at 7.5 to 30 mg/kg, iv after 5 days; assay type: functional; details: dose mg/kg 7.5-30
Summary of the method: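 SCID mice carrying HL-60 human tumor xenografts. Dosed iv twice daily for 5 days (bid × 5) at 7.5 to 30 mg/kg. Tumor growth inhibition followed over time.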

A2780 = experiment: Antiproliferative activity against A2780 cells; assay type: functional, cell-based; details: Homo sapiens
[7] = molecular target: T2, Tyrosine-protein kinase ZAP-70 (Homo sapiens, UniProt P43403); experiment: Inhibition of ZAP70
T2 sequence (P43403 whole entry): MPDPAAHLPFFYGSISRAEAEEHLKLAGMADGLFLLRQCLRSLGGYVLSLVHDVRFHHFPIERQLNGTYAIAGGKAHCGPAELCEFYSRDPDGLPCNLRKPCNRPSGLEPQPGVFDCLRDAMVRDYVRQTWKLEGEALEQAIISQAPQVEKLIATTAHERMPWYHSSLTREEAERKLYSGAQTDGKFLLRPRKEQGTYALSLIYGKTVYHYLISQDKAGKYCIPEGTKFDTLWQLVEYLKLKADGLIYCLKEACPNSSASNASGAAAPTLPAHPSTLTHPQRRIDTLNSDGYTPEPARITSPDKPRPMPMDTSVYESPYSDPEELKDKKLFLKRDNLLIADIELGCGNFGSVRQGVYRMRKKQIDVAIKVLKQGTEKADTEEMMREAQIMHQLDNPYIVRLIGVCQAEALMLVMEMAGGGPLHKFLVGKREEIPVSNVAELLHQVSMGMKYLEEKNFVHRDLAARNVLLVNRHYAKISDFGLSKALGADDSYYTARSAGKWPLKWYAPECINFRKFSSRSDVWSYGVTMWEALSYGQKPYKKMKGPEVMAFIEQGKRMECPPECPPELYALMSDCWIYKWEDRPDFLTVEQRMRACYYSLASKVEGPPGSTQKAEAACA

[8] = Clearance in CD1 mouse at 10 mg/kg, iv; assay type: ADME, organism-based; parameters: dose 10 mg/kg, route intravenous; details: in vivo
Summary of the method: (§1)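 Plasma levels followed up to 6 h post-dose. Parameters estimated individually for three mice (M1–M3) and reported as mean and SD.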

[9] = molecular target: T3, 3-phosphoinositide-dependent protein kinase 1 (Homo sapiens, UniProt O15530); experiment: Inhibition of PDK1
T3 sequence (O15530 whole entry): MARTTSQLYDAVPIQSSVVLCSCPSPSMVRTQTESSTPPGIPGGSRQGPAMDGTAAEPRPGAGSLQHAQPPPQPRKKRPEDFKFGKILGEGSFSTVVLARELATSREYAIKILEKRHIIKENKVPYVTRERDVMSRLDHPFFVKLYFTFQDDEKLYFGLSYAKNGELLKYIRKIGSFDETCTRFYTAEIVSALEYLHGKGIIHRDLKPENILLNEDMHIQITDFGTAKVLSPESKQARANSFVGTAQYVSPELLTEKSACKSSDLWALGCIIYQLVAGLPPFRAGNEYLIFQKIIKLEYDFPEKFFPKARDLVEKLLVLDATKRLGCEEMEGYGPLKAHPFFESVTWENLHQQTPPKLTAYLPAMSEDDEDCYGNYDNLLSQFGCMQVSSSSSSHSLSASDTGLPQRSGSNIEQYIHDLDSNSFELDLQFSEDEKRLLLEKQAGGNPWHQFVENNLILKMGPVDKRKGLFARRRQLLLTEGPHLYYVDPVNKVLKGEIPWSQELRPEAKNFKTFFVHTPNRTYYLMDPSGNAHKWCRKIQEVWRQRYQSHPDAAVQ

[10] = molecular target: T4, Inhibitor of nuclear factor kappa-B kinase subunit beta (Homo sapiens, UniProt O14920); experiment: Inhibition of IKK2
T4 sequence (O14920 whole entry): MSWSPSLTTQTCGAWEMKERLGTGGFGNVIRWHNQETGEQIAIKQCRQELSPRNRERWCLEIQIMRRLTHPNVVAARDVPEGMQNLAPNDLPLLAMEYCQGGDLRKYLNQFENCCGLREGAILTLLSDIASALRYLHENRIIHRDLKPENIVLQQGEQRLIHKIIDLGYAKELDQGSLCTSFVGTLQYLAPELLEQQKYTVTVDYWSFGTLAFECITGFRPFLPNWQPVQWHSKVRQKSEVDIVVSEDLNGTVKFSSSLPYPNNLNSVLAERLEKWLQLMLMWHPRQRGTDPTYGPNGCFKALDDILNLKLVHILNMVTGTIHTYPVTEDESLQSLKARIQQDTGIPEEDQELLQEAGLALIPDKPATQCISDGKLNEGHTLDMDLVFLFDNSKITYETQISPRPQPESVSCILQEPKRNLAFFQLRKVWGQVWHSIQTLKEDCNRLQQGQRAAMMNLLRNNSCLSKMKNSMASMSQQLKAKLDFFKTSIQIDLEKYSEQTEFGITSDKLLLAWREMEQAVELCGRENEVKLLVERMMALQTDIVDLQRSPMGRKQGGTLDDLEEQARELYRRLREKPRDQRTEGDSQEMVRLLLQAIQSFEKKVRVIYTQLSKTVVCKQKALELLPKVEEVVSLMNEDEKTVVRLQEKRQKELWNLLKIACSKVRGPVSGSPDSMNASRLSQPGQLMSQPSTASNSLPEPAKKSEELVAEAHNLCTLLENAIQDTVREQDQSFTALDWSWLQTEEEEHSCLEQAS

[11] = molecular target: Vascular endothelial growth factor receptor 3 (Homo sapiens, UniProt P35916); experiment: Inhibition of VEGFR3
Chain of Vascular endothelial growth factor receptor 3 (P35916 whole entry): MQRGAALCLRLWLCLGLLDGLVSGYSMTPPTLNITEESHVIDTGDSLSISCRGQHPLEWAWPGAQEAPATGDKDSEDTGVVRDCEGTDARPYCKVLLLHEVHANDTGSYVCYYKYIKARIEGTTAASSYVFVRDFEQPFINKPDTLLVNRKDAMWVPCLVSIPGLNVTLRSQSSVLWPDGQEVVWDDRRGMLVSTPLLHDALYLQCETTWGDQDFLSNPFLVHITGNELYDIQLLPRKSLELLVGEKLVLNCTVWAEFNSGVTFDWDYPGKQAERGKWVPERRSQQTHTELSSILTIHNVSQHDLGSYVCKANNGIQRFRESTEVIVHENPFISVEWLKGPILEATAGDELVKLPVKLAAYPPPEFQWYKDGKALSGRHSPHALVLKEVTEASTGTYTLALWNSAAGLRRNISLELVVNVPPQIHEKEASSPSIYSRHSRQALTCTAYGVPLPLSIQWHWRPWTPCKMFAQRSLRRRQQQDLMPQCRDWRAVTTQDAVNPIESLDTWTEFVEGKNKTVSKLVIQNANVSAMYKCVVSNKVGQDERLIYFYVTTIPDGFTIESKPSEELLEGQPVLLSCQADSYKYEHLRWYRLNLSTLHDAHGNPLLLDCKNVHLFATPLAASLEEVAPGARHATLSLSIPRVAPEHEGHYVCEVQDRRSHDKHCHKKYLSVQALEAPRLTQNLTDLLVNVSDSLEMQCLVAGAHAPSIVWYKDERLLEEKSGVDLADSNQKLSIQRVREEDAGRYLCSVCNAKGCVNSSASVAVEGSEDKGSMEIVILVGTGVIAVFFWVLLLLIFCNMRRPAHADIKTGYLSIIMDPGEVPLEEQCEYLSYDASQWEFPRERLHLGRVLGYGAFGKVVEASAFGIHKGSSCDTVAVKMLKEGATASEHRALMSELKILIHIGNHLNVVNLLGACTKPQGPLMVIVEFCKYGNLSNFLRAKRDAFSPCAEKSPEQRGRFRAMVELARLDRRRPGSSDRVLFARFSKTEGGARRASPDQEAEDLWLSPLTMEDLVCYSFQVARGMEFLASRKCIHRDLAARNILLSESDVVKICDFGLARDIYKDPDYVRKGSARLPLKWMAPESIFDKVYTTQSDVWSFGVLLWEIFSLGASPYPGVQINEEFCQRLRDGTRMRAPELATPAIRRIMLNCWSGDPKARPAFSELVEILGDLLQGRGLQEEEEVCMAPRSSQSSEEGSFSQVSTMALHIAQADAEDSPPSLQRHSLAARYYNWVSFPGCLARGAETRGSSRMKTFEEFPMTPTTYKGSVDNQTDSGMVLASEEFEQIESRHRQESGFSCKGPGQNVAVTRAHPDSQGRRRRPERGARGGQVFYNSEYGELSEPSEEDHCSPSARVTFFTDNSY

[12] = Cmax in CD1 mouse at 10 mg/kg, iv; assay type: ADME, organism-based; parameters: dose 10 mg/kg, route intravenous; details: in vivo; summary of the method: as §1
[13] = Volume of distribution in CD1 mouse at 10 mg/kg, iv; assay type: ADME, organism-based; parameters: dose 10 mg/kg, route intravenous; details: in vivo, read-out: Vss; summary of the method: as §1
Aurora kinase C = molecular target: T5, Aurora kinase C (Homo sapiens, UniProt Q9UQB9); experiment: Inhibition of Aurora C kinase
T5 sequence (Q9UQB9 whole entry): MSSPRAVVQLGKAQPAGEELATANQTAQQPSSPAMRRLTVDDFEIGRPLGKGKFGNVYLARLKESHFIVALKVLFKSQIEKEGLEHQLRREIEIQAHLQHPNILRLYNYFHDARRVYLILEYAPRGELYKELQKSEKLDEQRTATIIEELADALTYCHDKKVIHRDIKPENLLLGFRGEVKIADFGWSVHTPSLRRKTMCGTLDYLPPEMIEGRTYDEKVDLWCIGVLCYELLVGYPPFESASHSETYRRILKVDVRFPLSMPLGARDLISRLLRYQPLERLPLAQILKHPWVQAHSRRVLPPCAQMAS

[14] = AUC in CD1 mouse at 10 mg/kg, iv; assay type: ADME, organism-based; parameters: dose 10 mg/kg, route intravenous; details: plasma; summary of the method: as §1
[15] = molecular target: T6, Serine/threonine-protein kinase SULU (Caenorhabditis elegans, UniProt P46549); experiment: Inhibition of SULU
T6 sequence (P46549 whole entry): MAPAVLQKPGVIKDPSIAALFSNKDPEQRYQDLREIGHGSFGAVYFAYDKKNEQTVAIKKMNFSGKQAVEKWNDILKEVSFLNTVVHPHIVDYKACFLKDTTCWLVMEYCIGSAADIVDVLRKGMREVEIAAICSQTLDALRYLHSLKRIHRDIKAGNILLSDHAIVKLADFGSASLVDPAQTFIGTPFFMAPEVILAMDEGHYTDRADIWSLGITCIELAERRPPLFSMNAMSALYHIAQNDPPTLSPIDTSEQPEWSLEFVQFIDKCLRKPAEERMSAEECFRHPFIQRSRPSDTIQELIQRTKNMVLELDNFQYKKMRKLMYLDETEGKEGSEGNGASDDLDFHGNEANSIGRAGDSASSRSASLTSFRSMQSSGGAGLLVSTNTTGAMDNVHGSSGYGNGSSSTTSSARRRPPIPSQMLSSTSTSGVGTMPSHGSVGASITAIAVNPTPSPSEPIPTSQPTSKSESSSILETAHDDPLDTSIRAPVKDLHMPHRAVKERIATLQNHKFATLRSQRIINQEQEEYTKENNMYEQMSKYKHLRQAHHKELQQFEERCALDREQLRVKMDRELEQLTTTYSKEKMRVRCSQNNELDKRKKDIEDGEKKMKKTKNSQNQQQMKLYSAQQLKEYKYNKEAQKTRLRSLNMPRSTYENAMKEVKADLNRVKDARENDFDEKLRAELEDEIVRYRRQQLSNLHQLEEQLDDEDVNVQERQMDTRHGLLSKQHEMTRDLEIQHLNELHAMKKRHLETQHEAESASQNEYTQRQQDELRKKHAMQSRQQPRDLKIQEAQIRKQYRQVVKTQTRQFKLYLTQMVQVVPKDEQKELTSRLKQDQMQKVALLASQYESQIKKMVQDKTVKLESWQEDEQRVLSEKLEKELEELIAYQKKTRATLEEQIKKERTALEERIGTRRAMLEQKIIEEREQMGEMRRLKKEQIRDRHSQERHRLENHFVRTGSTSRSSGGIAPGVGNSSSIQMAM

[16] = Terminal half life in CD1 mouse at 10 mg/kg, iv; assay type: ADME, organism-based; parameters: dose 10 mg/kg, route intravenous; details: in vivo, read-out: beta t1/2 (converted); summary of the method: as §1
[17] = molecular target: Serine/threonine-protein kinase NIM1 (Homo sapiens, UniProt Q8IY84); experiment: Inhibition of NIM1
Chain of Serine/threonine-protein kinase NIM1 (Q8IY84 whole entry): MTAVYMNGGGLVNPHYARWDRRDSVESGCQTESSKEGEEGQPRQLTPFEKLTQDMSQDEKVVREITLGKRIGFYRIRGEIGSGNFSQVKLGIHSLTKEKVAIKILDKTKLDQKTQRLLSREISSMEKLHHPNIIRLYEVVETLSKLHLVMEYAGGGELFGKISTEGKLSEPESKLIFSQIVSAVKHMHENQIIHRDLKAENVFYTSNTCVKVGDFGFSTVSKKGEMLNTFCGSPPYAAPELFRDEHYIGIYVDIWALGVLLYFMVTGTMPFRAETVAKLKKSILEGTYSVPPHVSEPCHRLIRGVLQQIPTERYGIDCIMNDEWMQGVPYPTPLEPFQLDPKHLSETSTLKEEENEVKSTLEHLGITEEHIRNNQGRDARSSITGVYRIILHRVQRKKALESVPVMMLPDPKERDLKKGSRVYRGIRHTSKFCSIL

SMILES	pIC50 (HCT-116 [1])	pIC50 (Aurora kinase A)	pEC50 (HCT-116 [2])	pIC50 (Aurora kinase B)	other results
CN1CCN(c2ccc(C(=O)Nc3n[nH]c4c3CN(C(=O)Cc3ccccc3)C4)cc2)CC1	6.66	6.89	6.30	–	–
C[C@H](C(=O)N1Cc2n[nH]c(NC(=O)c3ccc(N4CCN(C)CC4)cc3)c2C1)c1ccccc1	–	6.34	–	5.92	–
CN1CCN(c2ccc(C(=O)Nc3n[nH]c4c3CN(C(=O)[C@H](F)c3ccccc3)C4)cc2)CC1	7.30	8.05	6.96	6.52	–
CN1CCN(c2ccc(C(=O)Nc3n[nH]c4c3CN(C(=O)[C@H](O)c3ccccc3)C4)cc2)CC1	7.01	8.22	< 6.70	7.32	–
C[C@@H](C(=O)N1Cc2[nH]nc(NC(=O)c3ccc(N4CCN(C)CC4)cc3)c2C1)c1ccccc1	7.68	7.62	7.00	7.00	–
CO[C@@H](C(=O)N1Cc2n[nH]c(NC(=O)c3ccc(N4CCN(C)CC4)cc3)c2C1)c1ccccc1.Cl	–	–	–	–	solubility [3]: > 15 mg/mL
CO[C@@H](C(=O)N1Cc2[nH]nc(NC(=O)c3ccc(N4CCN(C)CC4)cc3)c2C1)c1ccccc1 [DANUSERTIB]	7.51	–	7.10	–	pIC50 (HeLa): 6.85; Activity (HL-60 [4]): 16%; Activity (HCT-116 [5]): Active; pIC50 (MCF7): 7.10; TGI (HL-60 [6]): 98%; pIC50 (A2780): 7.55
CO[C@@H](C(=O)N1Cc2n[nH]c(NC(=O)c3ccc(N4CCN(C)CC4)cc3)c2C1)c1ccccc1 [DANUSERTIB]	–	–	–	–	pIC50 [7]: < 5.00; clearance [8]: 60 mL/min/kg; pIC50 [9]: < 5.00; pIC50 [10]: < 5.00; pIC50 [11]: 6.79; Cmax [12]: 9.6 µM; Vd [13]: 3.7 L/kg; pIC50 (Aurora kinase C): 7.21; AUC [14]: 6.5 µM·h; pIC50 [15]: < 5.00; half-life [16]: 1.4 h; pIC50 [17]: < 5.00
